Experimental data reported in ChEMBL document CHEMBL1148344, “3-(2-aminoalkyl)-1-(2,6-difluorobenzyl)-5- (2-fluoro-3-methoxyphenyl)-6-methyl-uracils as orally bioavailable antagonists of the human gonadotropin releasing hormone receptor” (J Med Chem, 2004).

How the values were obtained:
[1] = biological target: T1, Gonadotropin-releasing hormone receptor (Homo sapiens, UniProt P30968); test: Binding affinity towards human gonadotropin releasing hormone receptor using des-Gly10[125I]Tyr5,D-Leu6,NMeLeu7,Pro9-NEt]GnRH as radioligand expressed in HEK293 cells; format: cell-based
T1 sequence (P30968 whole entry): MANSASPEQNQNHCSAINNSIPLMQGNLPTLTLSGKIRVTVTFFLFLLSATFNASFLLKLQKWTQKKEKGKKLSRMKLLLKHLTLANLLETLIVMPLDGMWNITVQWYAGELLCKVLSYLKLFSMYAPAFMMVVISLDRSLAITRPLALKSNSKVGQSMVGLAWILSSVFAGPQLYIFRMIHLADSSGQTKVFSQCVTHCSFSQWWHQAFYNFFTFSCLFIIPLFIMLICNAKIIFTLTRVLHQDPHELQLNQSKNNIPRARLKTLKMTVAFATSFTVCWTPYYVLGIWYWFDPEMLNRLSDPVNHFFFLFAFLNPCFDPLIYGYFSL
Procedure, shortened: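 Competitive displacement at cloned human GnRH receptor expressed in HEK293 cells, 96-well filtration format. Three to eight independent experiments.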

[2] = Half life in mouse; format: ADME, organism-based; details: in vivo
Procedure, shortened: (§1)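 Mice dosed orally and intravenously at 10 mg/kg. Pharmacokinetic parameters derived from plasma exposure after each route.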

[3] = Clearance in mouse; format: ADME, organism-based; details: in vivo; procedure, shortened: as §1
[4] = Bioavailability in mouse; format: ADME, organism-based; details: in vivo; procedure, shortened: as §1
[5] = Volume of distribution in mouse; format: ADME, organism-based; details: in vivo; procedure, shortened: as §1
[6] = biological target: T2, Gonadotropin-releasing hormone receptor (Rattus norvegicus, UniProt P30969); test: Tested for binding affinity towards rat gonadotropin releasing hormone receptor
T2 sequence (P30969 whole entry): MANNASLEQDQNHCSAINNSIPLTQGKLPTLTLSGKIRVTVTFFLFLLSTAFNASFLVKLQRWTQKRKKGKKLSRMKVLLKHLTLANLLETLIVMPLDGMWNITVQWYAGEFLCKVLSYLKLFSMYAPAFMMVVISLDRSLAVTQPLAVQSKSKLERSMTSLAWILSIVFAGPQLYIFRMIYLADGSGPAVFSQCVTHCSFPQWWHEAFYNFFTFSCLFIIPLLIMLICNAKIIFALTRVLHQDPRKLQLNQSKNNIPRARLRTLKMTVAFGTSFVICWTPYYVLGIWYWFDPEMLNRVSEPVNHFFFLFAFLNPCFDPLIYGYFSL

[7] = Inhibitory concentration of compound against GnRH stimulated calcium flux in transfected cells; format: functional, cell-based
Procedure, shortened: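 GnRH-stimulated Ca2+ flux measured in hGnRH receptor-transfected cells. Inhibition tested across a concentration series, with IC50 taken from the dose-response curve.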

In the case of `COc1cccc(-c2c(C)n(Cc3c(F)cccc3F)c(=O)n(C[C@@H](C3CCCC3)N(C)C)c2=O)c1F`, the Ki [1] is reported as 0.6 nM.
Work on `COc1cccc(-c2c(C)n(Cc3c(F)cccc3F)c(=O)n(C[C@H](N)CC(C)(C)C)c2=O)c1F` yielded a Ki [1] of 71 nM.
`CN[C@H](CC(C)C)Cn1c(=O)c(-c2cccc(OC)c2F)c(C)n(Cc2c(F)cccc2F)c1=O` showed a Ki [1] of 1.2 nM.
Compound `COc1cccc(-c2c(C)n(Cc3c(F)cccc3F)c(=O)n(C[C@H](Cc3ccccc3)N(C)C)c2=O)c1F` has a Ki [1] of 7.9 nM.
`COc1cccc(-c2c(C)n(Cc3c(F)cccc3F)c(=O)n(C[C@@H](N)CC(C)C)c2=O)c1F` showed a Ki [1] of 39 nM.
`COc1cccc(-c2c(C)n(Cc3c(F)cccc3F)c(=O)n(C[C@@H](N)CCc3ccccc3)c2=O)c1F` showed a Ki [1] of 965 nM.
For `COc1cccc(-c2c(C)n(Cc3c(F)cccc3F)c(=O)n(C[C@@H](CC(C)C)NC(C)C)c2=O)c1F`, the Ki [1] was 12 nM.
`COc1cccc(-c2c(C)n(Cc3c(F)cccc3F)c(=O)n(C[C@@H](N)Cc3ccccc3)c2=O)c1F` showed a half-life [2] of 54 min, a clearance [3] of 65.6 mL/min/kg and a Ki [1] of 16 nM. It also gave a bioavailability [4] of 11% and a Vd [5] of 4.9 L/kg.
`COc1cccc(-c2c(C)n(Cc3c(F)cccc3F)c(=O)n(C[C@H](NC(C)C)C3CCCC3)c2=O)c1F` showed a Ki [1] of 12 nM.
Compound `COc1cccc(-c2c(C)n(Cc3c(F)cccc3F)c(=O)n(C[C@H](C)N)c2=O)c1F` has a Ki [1] greater than 10000 nM.
Compound `COc1cccc(-c2c(C)n(Cc3c(F)cccc3F)c(=O)n(C[C@H](N)CC(C)C)c2=O)c1F` has a half-life [2] of 42 min, a clearance [3] of 65.7 mL/min/kg and a Ki [1] of 6.4 nM. The bioavailability [4] was 6% and the Vd [5] was 3.9 L/kg.
Compound `COc1cccc(-c2c(C)n(Cc3c(F)cccc3F)c(=O)n(C[C@H](N)Cc3ccccc3)c2=O)c1F` has a Ki [1] of 66 nM.
For `COc1cccc(-c2c(C)n(Cc3c(F)cccc3F)c(=O)n(C[C@@H](N)C3CCCC3)c2=O)c1F`, the Ki [1] was 94 nM.
For `COc1cccc(-c2c(C)n(Cc3c(F)cccc3F)c(=O)n(C[C@@H](C)N)c2=O)c1F`, the Ki [1] was 595 nM.
For `COc1cccc(-c2c(C)n(Cc3c(F)cccc3F)c(=O)n(C[C@@H](N)C(C)C)c2=O)c1F`, the Ki [1] was 973 nM.
For `COc1cccc(-c2c(C)n(Cc3c(F)cccc3F)c(=O)n(C[C@@H](C3CCCCC3)N(C)C)c2=O)c1F`, the Ki [1] was 4.1 nM.
`COc1cccc(-c2c(C)n(Cc3c(F)cccc3F)c(=O)n(C[C@H](N)C3CCCC3)c2=O)c1F` gave a Ki [1] of 10 nM.
In the case of `COc1cccc(-c2c(C)n(Cc3c(F)cccc3F)c(=O)n(C[C@H](C)NCc3ccccc3)c2=O)c1F`, the half-life [2] is reported as 66 min, the clearance [3] is reported as 81.3 mL/min/kg and the Ki [1] is reported as 51 nM. For the same compound, the bioavailability [4] was 3% and the Vd [5] was 7.9 L/kg.
With `CN[C@@H](Cc1ccccc1)Cn1c(=O)c(-c2cccc(OC)c2F)c(C)n(Cc2c(F)cccc2F)c1=O` the Ki [6] was 11000 nM, the half-life [2] was 48 min and the clearance [3] was 97.2 mL/min/kg. It also gave a Ki [1] of 8.1 nM, a bioavailability [4] of 42% and an IC50 [7] of 20 nM. For the same compound, the Vd [5] was 6.9 L/kg.
Work on `COc1cccc(-c2c(C)n(Cc3c(F)cccc3F)c(=O)n(C[C@H](N)C3CCCCC3)c2=O)c1F` yielded a half-life [2] of 78 min, a clearance [3] of 65.4 mL/min/kg and a Ki [1] of 6.5 nM. The bioavailability [4] was 11%, the IC50 [7] was 60 nM and the Vd [5] was 7.3 L/kg.
Compound `COc1cccc(-c2c(C)n(Cc3c(F)cccc3F)c(=O)n(C[C@H](NC(C)C)C3CCCCC3)c2=O)c1F` has a Ki [1] of 23 nM.
For `COc1cccc(-c2c(C)n(Cc3c(F)cccc3F)c(=O)n(C[C@H](N)C(C)C)c2=O)c1F`, the Ki [1] was 51 nM.
`COc1cccc(-c2c(C)n(Cc3c(F)cccc3F)c(=O)n(C[C@H](C3CCCC3)N(C)C)c2=O)c1F` gave a Ki [1] of 2.4 nM.
Work on `COc1cccc(-c2c(C)n(Cc3c(F)cccc3F)c(=O)n(CC(N)C3CCCCC3)c2=O)c1F` (single isomer, unassigned) yielded a Ki [1] of 46 nM.
